This is an account of results in ChEMBL document CHEMBL1147923, “Synthesis, docking studies and anti-inflammatory activity of 4,5,6,7-tetrahydro-2H-indazole derivatives” (Bioorg Med Chem, 2007).

The source made the active and inactive calls.

Data set [1] deals with Rattus norvegicus. Kind of data set: Antiinflammatory activity against Freund's adjuvant-induced arthritis in Wistar rat assessed as reduction in paw width at 100 mg/kg, po. The class given is functional, organism-based. The arrangement: dose 100 mg/kg. Put shortly:
(§1)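 Arthritis induced by Freund's adjuvant injected into right paw; after 3 days paw height, paw width and joint width re-measured (day 0) and rats randomised. Dosed once daily for 3 further days (days 1–3), orally at 10 ml/kg or ip at 2 ml/kg, in vehicle 10% DMSO/10% Tween 80/80% water. Measurements taken at baseline, day 0 and days 1–4, compared with vehicle group.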

The test system of data set [2] is Rattus norvegicus. Kind of data set: Antiinflammatory activity against Freund's adjuvant-induced arthritis in Wistar rat assessed as reduction in paw width at 100 mg/kg, ip. The arrangement: dose 100 mg/kg. It counts as functional, organism-based. Put shortly: as §1
Data set [3] relates to Rattus norvegicus. Kind of data set: Antiinflammatory activity against Freund's adjuvant-induced arthritis in Wistar rat assessed as reduction in joint size at 100 mg/kg, ip. The class given is functional, organism-based. The arrangement: dose 100 mg/kg. Put shortly:
as §1

For data set [4], the system named is Rattus norvegicus. Put plainly: Antiinflammatory activity against Freund's adjuvant-induced arthritis in Wistar rat assessed as reduction in paw height at 100 mg/kg, ip. The class given is functional, organism-based. The arrangement: dose 100 mg/kg. Put shortly:
as §1

Data set [5] concerns Rattus norvegicus. Put plainly: Antiinflammatory activity against carrageenan-induced Wistar rat paw oedema at 50 mg/kg, po. It counts as functional, organism-based. The arrangement: dose 50 mg/kg. Put shortly:
(§2)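 Overnight-fasted rats dosed orally (10, 50, 100 mg/kg/10 ml) or with vehicle before carrageenan injection into the footpad. Equal volume of saline injected into left hindpaw. Rats killed 4 h later and hind paws cut and weighed. Oedema taken as right minus left paw weight; means ± SEM versus vehicle.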

The test system of data set [6] is Rattus norvegicus. Put plainly: Antiinflammatory activity against Freund's adjuvant-induced arthritis in Wistar rat assessed as reduction in paw height at 100 mg/kg, po. The arrangement: dose 100 mg/kg. The class given is functional, organism-based. Put shortly:
as §1

Data set [7] deals with Rattus norvegicus. Put plainly: Toxicity in arthritic Wistar rat assessed as gastric ulcerogenic response at 100 mg/kg, po. It counts as organism-based, Stomach. The arrangement: dose 100 mg/kg, route oral. As to conditions: in vivo. Put shortly: (§3)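 Arthritis induced as for adjuvant model. Two days later rats fasted overnight, then dosed orally (10 ml/kg) or with vehicle; indomethacin 10 mg/kg po as positive control. Rats killed 4 h later, stomachs opened along greater curvature. Ulcer index taken as summed lesion length (mm) in gastric mucosa.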

Data set [8] deals with Rattus norvegicus. Kind of data set: Antiinflammatory activity against carrageenan-induced Wistar rat paw oedema at 10 mg/kg, po. The arrangement: dose 10 mg/kg. The class given is functional, organism-based. Put shortly: as §2
In general terms: In the carrageenan paw model, swelling and tenderness develop within hours.

Data set [9] relates to Rattus norvegicus. Kind of data set: Antiinflammatory activity against Freund's adjuvant-induced arthritis in Wistar rat assessed as reduction in joint size at 100 mg/kg, po. The class given is functional, organism-based. The arrangement: dose 100 mg/kg. Put shortly:
as §1

Data set [10] concerns Rattus norvegicus. Put plainly: Antiinflammatory activity against carrageenan-induced Wistar rat paw oedema at 100 mg/kg, po. The arrangement: dose 100 mg/kg. The class given is functional, organism-based. Put shortly: as §2
Data set [11] has as its system Rattus norvegicus. Kind of data set: Antinociceptive activity in Wistar rat assessed as increase in latency time at 50 mg/kg, ip. The arrangement: dose 50 mg/kg. It counts as functional, organism-based. Put shortly: (§4)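 Freund's adjuvant-arthritic rats given ip dosing (10 ml/kg) or vehicle once daily for 4 days. Hot-plate test the day after the last injection at 55 ± 0.5 °C, set for 15–18 s control latency. Latency to hind-paw licking or jump recorded, 60 s cut-off. Each rat tested twice, 30 min apart. Normal rats included as controls.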

Data set [12] concerns Rattus norvegicus. Kind of data set: Antiinflammatory activity against Freund's adjuvant-induced arthritis in Wistar rat assessed as reduction in paw height at 10 mg/kg, po. It counts as functional, organism-based. The arrangement: dose 10 mg/kg. Put shortly: as §1
For data set [13], the system named is Rattus norvegicus. Put plainly: Antiinflammatory activity against Freund's adjuvant-induced arthritis in Wistar rat assessed as reduction in paw width at 10 mg/kg, po. It counts as functional, organism-based. The arrangement: dose 10 mg/kg. Put shortly: as §1
For data set [14], the system named is Rattus norvegicus. Put plainly: Antiinflammatory activity in Wistar rat assessed as reduction of carrageenan-induced paw oedema. The class given is functional, organism-based. Put shortly: as §2
The subject of data set [15] is Rattus norvegicus. Put plainly: Antinociceptive activity in Wistar rat assessed as increase in latency time at 100 mg/kg, ip. It counts as functional, organism-based. The arrangement: dose 100 mg/kg. Put shortly:
as §4

Data set [16] concerns Rattus norvegicus. Kind of data set: Antiinflammatory activity against Freund's adjuvant-induced arthritis in Wistar rat assessed as reduction in paw width at 50 mg/kg, po. It counts as functional, organism-based. The arrangement: dose 50 mg/kg. Put shortly:
as §1

Data set [17] deals with Rattus norvegicus. Kind of data set: Antiinflammatory activity against Freund's adjuvant-induced arthritis in Wistar rat assessed as reduction in paw height at 50 mg/kg, po. It counts as functional, organism-based. The arrangement: dose 50 mg/kg. Put shortly:
as §1

Data set [18] concerns Rattus norvegicus. Put plainly: Antiinflammatory activity against Freund's adjuvant-induced arthritis in Wistar rat assessed as reduction in joint width at 50 mg/kg, po. The class given is functional, organism-based. The arrangement: dose 50 mg/kg. Put shortly: as §1
Data set [19] concerns Rattus norvegicus. Put plainly: Antiinflammatory activity against Freund's adjuvant-induced arthritis in Wistar rat assessed as reduction in joint width at 10 mg/kg, po. The arrangement: dose 10 mg/kg. It counts as functional, organism-based. Put shortly:
as §1

Data set [20] relates to Rattus norvegicus. Put plainly: Toxicity in arthritic Wistar rat assessed as gastric ulcerogenic response at 10 mg/kg, po. It counts as organism-based, Stomach. The arrangement: dose 10 mg/kg, route oral. To be noted: in vivo. Put shortly:
as §3

As for `FC(F)(F)c1ccnc(-n2nc3c(c2-c2ccccc2)CCCC3)n1`, the result with Rattus norvegicus [1], in the data set with Rattus norvegicus [3], in the data set on Rattus norvegicus [5], in the data set with Rattus norvegicus [8], in the data set on Rattus norvegicus [9] and in the data set on Rattus norvegicus [10] was inactive. The outcome with Rattus norvegicus [2], in the data set with Rattus norvegicus [4] and in the data set with Rattus norvegicus [6] was Active. In addition, in the data set on Rattus norvegicus [7], the Activity entry was “Non-toxic”.

Consider `FC(F)(F)c1ccc(-n2nc3c(c2-c2ccccc2)CCCC3)cc1`, for which the result in the data set on Rattus norvegicus [1], in the data set on Rattus norvegicus [12], in the data set with Rattus norvegicus [13], with Rattus norvegicus [16], in the data set on Rattus norvegicus [17] and in the data set with Rattus norvegicus [6] was inactive. For the same molecule, the result with Rattus norvegicus [18], in the data set on Rattus norvegicus [9] and in the data set on Rattus norvegicus [19] was inactive. Also, the outcome in the data set with Rattus norvegicus [2], with Rattus norvegicus [11], in the data set on Rattus norvegicus [3], with Rattus norvegicus [4] and in the data set with Rattus norvegicus [15] was Active. The Activity entry is “Dose-dependent effect” with Rattus norvegicus [14] and “Non-toxic” in the data set on Rattus norvegicus [7].

Regarding `COc1ccc2c(c1)c(CC(=O)O)c(C)n2C(=O)c1ccc(Cl)cc1` [INDOMETHACIN], in the data set with Rattus norvegicus [20], the Activity entry is on record as “Toxic”.
